# Data: paper PMC4276534 (ChemMedChem, 2014)
# Legend:
# [1] = Intrinsic clearance in human hepatic microsomes; assay type: in vitro ADME
# [2] = Intrinsic clearance in rat hepatic microsomes; assay type: in vitro ADME
# [3] = Plasma protein binding by equilibrium dialysis, human; assay type: in vitro ADME; conditions: free fraction
# [4] = Plasma protein binding by equilibrium dialysis, rat; assay type: in vitro ADME; conditions: free fraction
# [5] = system: 68 GPCR's, ion channels and transporters; test: EuroFin's Lead Profiling Screen binding assay panel; conditions: 10 μM
# MrgX1 [6] = biological target: T1, MrgX1 (Homo sapiens, UniProt Q96LB2); test: Ca2+ imaging assay on MrgX1-expressing HEK293 cells; assay type: cell-based
# Procedure, shortened: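 Ca2+ imaging in HEK293 cells expressing MrgX1, read as relative fluorescence units. Test compound was titrated alone and with a submaximal BAM8-22 level (10 nM). EC50 came from dose-response curve fitting and was not determined when Emax was <50%. Emax is given as % of a reference analogue. Three repeat experiments, mean±SEM.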
# MrgX1 [7] = biological target: T1, MrgX1; test: HTS triple addition screen for MrgX1 positive allosteric modulators; assay type: cell-based; conditions: read-out: MrgX1 EC50; HTS screen value; HEK293 cell line stably expressing MrgX1
# T1 sequence (Q96LB2 whole entry): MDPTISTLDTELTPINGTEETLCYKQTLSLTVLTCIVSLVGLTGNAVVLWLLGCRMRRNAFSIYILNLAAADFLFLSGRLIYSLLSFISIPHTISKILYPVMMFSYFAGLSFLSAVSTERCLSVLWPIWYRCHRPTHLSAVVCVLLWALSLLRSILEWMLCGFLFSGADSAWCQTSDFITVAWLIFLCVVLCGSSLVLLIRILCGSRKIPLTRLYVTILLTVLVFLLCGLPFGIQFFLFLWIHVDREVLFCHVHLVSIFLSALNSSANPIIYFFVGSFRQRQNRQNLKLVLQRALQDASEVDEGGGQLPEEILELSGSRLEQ
molecule,measurement,setting,value
"CCOc1ccccc1NC(=O)c1ccccc1NS(=O)(=O)C1CC1 [4l, 2-(cyclopropanesulfonamido)-N-(2-ethoxyphenyl)benzamide]","Human CLHEP, Microsome Predicted Hepatic Clearance",[1],15.7 mL/min/kg
same,"Rat CLHEP, Microsome Predicted Hepatic Clearance",[2],65.7 mL/min/kg
same,"Human PPB, Percent Free Compound in Plasma",[3],0.4%
same,"Rat PPB, Percent Free Compound in Plasma",[4],1.7%
same,Inhibition of radio ligand binding >50% in panel of 68 targets,[5],did not inhibit 67 of the 68 targets
same,Activation of MrgX1 (agonistic activity),MrgX1 [6]; in the absence of BAM8-22,does not activate MrgX1
same,Effect on the EMax of BAM8-22,MrgX1 [6]; maximum concentration of BAM8-22 used,does not affect the EMax of BAM8-22
same,Emax as % of standard compound (4i),"MrgX1 [6]; normalized to the positive control (4i, 100%)",195 ± 8%
same,EC50,"MrgX1 [6]; read-out: MrgX1 EC50, Table 3, alkylsulfonamides, in presence of BAM8-22",190 ± 60 nM
CCOc1ccccc1NC(=O)c1ccccc1NS(C)(=O)=O [SID 4258711],EC50,MrgX1 [7],96 nM
"H-VGRPEWWMDYQKRYG-OH [BAM8-22, reference compound]",EC50,"MrgX1 [6]; EC50 of BAM8-22 on MrgX1, with ML382",2.9 nM
same,EC50,"MrgX1 [6]; EC50 of BAM8-22 on MrgX1, without ML382",18.7 nM
CSc1ccccc1NC(=O)c1ccccc1N(C)S(C)(=O)=O [SID 4262381],EC50,MrgX1 [7],329 nM
